Measured values from ChEMBL document CHEMBL1158182, “Antifungal activity of chalcones: a mechanistic study using various yeast strains” (Eur J Med Chem, 2008).
Converted amounts (≈) assume the structure as drawn. The source made the active and inactive calls. The calls are words filed in the database; no cut-off is given here.

Assays:
[1] = test system: Saccharomyces cerevisiae; assay: Antifungal activity against haploid Saccharomyces cerevisiae 1S by agar dilution method; type: functional
Method in brief: (§1)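 S. cerevisiae and K. lactis strains were tested by agar dilution on rich YPD agar at 30 °C. Compound stocks in 96% EtOH were added to the medium to give […]. Cells were suspended in water, serially diluted to 10^9–10^3 cells/ml, and plated with a metal replicator. MIC was read from growth.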

[2] = test system: Saccharomyces cerevisiae; assay: Antifungal activity against diploid Saccharomyces cerevisiae PV-2 by agar dilution method; type: functional
Method in brief: (§2)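 MICs by agar dilution on rich YPD medium. Compounds were added from 96% EtOH stocks to give final agar concentrations of 20 to 50 (units as printed in the source). Cells were suspended in water, serially diluted to 10^9, 10^7, 10^5 and 10^3 cells/ml, and spotted onto agar with a metal replicator. Incubation was at 37 °C for H. polymorpha and 30 °C for S. cerevisiae.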

[3] = test system: Saccharomyces cerevisiae; assay: Antifungal activity against diploid Saccharomyces cerevisiae PV-3 by agar dilution method; type: functional; method in brief: as §2
[4] = test system: Saccharomyces cerevisiae; assay: Antifungal activity against haploid Saccharomyces cerevisiae 1169 by agar dilution method; type: functional; method in brief: as §1
[5] = test system: Saccharomyces cerevisiae; assay: Antifungal activity against haploid Saccharomyces cerevisiae 2180 by agar dilution method; type: functional; method in brief: as §1
[6] = test system: Saccharomyces cerevisiae; assay: Antifungal activity against diploid Saccharomyces cerevisiae 1a by agar dilution method; type: functional; method in brief: as §1
[7] = test system: Saccharomyces cerevisiae; assay: Antifungal activity against diploid Saccharomyces cerevisiae 29a by agar dilution method; type: functional; method in brief: as §1
[8] = test system: Saccharomyces cerevisiae; assay: Antifungal activity against haploid Saccharomyces cerevisiae Sigma 1278b by agar dilution method; type: functional; method in brief: as §1
[9] = test system: Saccharomyces cerevisiae; assay: Antifungal activity against haploid Saccharomyces cerevisiae D3C by agar dilution method; type: functional; method in brief: as §2
[10] = test system: Saccharomyces cerevisiae; assay: Antifungal activity against haploid Saccharomyces cerevisiae FY4 by agar dilution method; type: functional; method in brief: as §1
[11] = test system: Saccharomyces cerevisiae; assay: Antifungal activity against haploid Saccharomyces cerevisiae 10560-6B by agar dilution method; type: functional; method in brief: as §1
[12] = test system: Saccharomyces cerevisiae; assay: Antifungal activity against haploid Saccharomyces cerevisiae YSH1170 by agar dilution method; type: functional; method in brief: as §1
[13] = test system: Saccharomyces cerevisiae; assay: Antifungal activity against haploid Saccharomyces cerevisiae YSH1171 by agar dilution method; type: functional; method in brief: as §1
[14] = test system: Ogataea angusta; assay: Antifungal activity against Hansenula polymorpha WT1 with ade1 ura3 genotype by agar dilution method; type: functional
Method in brief: (§3)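 H. polymorpha strains were tested by agar dilution on rich YPD agar at 37 °C. Compound stocks in 96% EtOH were mixed into the medium to give […]. Cells were suspended in water, serially diluted to 10^9, 10^7, 10^5 and 10^3 cells/ml, and applied to the agar with a metal replicator. MIC was read from growth.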

[15] = test system: Ogataea angusta; assay: Antifungal activity against Hansenula polymorpha WT2 with ade1 met6 genotype by agar dilution method; type: functional; method in brief: as §3
[16] = test system: Ogataea angusta; assay: Antifungal activity against Hansenula polymorpha CD1 with ade1 leu2 cds1 genotype by agar dilution method; type: functional; method in brief: as §3
[17] = test system: Ogataea angusta; assay: Antifungal activity against Hansenula polymorpha CD2 with ade1 leu2 cds2 genotype by agar dilution method; type: functional; method in brief: as §3
[18] = test system: Ogataea angusta; assay: Antifungal activity against Hansenula polymorpha CD3 with ade1 leu2 cds3 genotype by agar dilution method; type: functional; method in brief: as §3
[19] = test system: Ogataea angusta; assay: Antifungal activity against Hansenula polymorpha WA1 with ade1 leu2 gsh1 genotype by agar dilution method; type: functional; method in brief: as §2
[20] = test system: Ogataea angusta; assay: Antifungal activity against Hansenula polymorpha 2a with arg1 leu2 ura3 cys1 genotype by agar dilution method; type: functional; method in brief: as §3
[21] = test system: Ogataea angusta; assay: Antifungal activity against Hansenula polymorpha 2b with arg1 ade1 leu2 genotype by agar dilution method; type: functional; method in brief: as §3
[22] = test system: Ogataea angusta; assay: Antifungal activity against Hansenula polymorpha D22 with arg1/arg1 ade1/ADE1 leu2/leu2 URA3/ura3 CYS1/cys1 genotype by agar dilution method; type: functional; method in brief: as §3
[23] = test system: Ogataea angusta; assay: Antifungal activity against Hansenula polymorpha M2 with met2 genotype by agar dilution method; type: functional; method in brief: as §3
[24] = test system: Ogataea angusta; assay: Antifungal activity against Hansenula polymorpha MC1 with met2 cys1 genotype by agar dilution method; type: functional; method in brief: as §3
[25] = test system: Ogataea angusta; assay: Antifungal activity against Hansenula polymorpha AS1 with arg1 gsh2delta genotype by agar dilution method; type: functional; method in brief: as §3
[26] = test system: Ogataea angusta; assay: Antifungal activity against Hansenula polymorpha M4 with met4 genotype by agar dilution method; type: functional; method in brief: as §3
[27] = test system: Ogataea angusta; assay: Antifungal activity against Hansenula polymorpha AU05 with ade3 ura3 genotype by agar dilution method; type: functional; method in brief: as §3
[28] = test system: Ogataea angusta; assay: Antifungal activity against Hansenula polymorpha CTA1 with leu2 cat1 genotype by agar dilution method; type: functional; method in brief: as §2
[29] = test system: Ogataea angusta; assay: Antifungal activity against Hansenula polymorpha R3 with rgh3 genotype by agar dilution method; type: functional; method in brief: as §3
[30] = test system: Ogataea angusta; assay: Antifungal activity against Hansenula polymorpha CRD2 with leu2 CDR2 genotype by agar dilution method; type: functional; method in brief: as §3
[31] = test system: Kluyveromyces lactis; assay: Antifungal activity against Kluyveromyces lactis 2-18B with MATalpha metA1 ura3 leu2 genotype by agar dilution method; type: functional; method in brief: as §1
[32] = test system: Kluyveromyces lactis; assay: Antifungal activity against Kluyveromyces lactis 1-6A with MATalpha uraA lys arg genotype by agar dilution method; type: functional; method in brief: as §1
[33] = test system: Kluyveromyces lactis; assay: Antifungal activity against Kluyveromyces lactis 2-19B with MATalpha ura lys arg genotype by agar dilution method; type: functional; method in brief: as §1
[34] = test system: Ogataea angusta; assay: Antifungal activity against Hansenula polymorpha WT1 with cellular density of 10^3 cells/ml at >40 uM by agar dilution method; type: functional, organism-based
[35] = test system: Ogataea angusta; assay: Antifungal activity against Hansenula polymorpha 2a with cys1 genotype with cellular density of 10^3 cells/ml at >40 uM by agar dilution method; type: functional, organism-based
[36] = test system: Ogataea angusta; assay: Antifungal activity against Hansenula polymorpha AS1 with gsh1 genotype with cellular density of 10^3 cells/ml at >40 uM by agar dilution method; type: functional, organism-based
[37] = test system: Ogataea angusta; assay: Antifungal activity against Hansenula polymorpha AS2 with gsh2 genotype with cellular density of 10^3 cells/ml at >40 uM by agar dilution method; type: functional, organism-based
[38] = test system: Ogataea angusta; assay: Antifungal activity against Hansenula polymorpha WT1 with cellular density of 10^9 cells/ml at 40 uM by agar dilution method; type: functional, organism-based
[39] = test system: Ogataea angusta; assay: Antifungal activity against Hansenula polymorpha 2a with cys1 genotype with cellular density of 10^9 cells/ml at 40 uM by agar dilution method; type: functional, organism-based
[40] = test system: Ogataea angusta; assay: Antifungal activity against Hansenula polymorpha AS1 with gsh1 genotype with cellular density of 10^9 cells/ml at 40 uM by agar dilution method; type: functional, organism-based
[41] = test system: Ogataea angusta; assay: Antifungal activity against Hansenula polymorpha AS2 with gsh2 genotype with cellular density of 10^9 cells/ml at 40 uM by agar dilution method; type: functional, organism-based
[42] = test system: Ogataea angusta; assay: Antifungal activity against Hansenula polymorpha WT1 at 20 to 30 uM after 1 day by agar dilution method; type: functional, organism-based
[43] = test system: Ogataea angusta; assay: Antifungal activity against Hansenula polymorpha 2a with cys1 genotype at 20 to 30 uM after 1 day by agar dilution method; type: functional, organism-based
[44] = test system: Ogataea angusta; assay: Antifungal activity against Hansenula polymorpha AS1 with gsh1 genotype at 20 to 30 uM after 1 day by agar dilution method; type: functional, organism-based
[45] = test system: Ogataea angusta; assay: Antifungal activity against Hansenula polymorpha AS2 with gsh2 genotype at 20 to 30 uM after 1 day by agar dilution method; type: functional, organism-based
[46] = Stability of compound in liquid YPD media after 48 hrs by UV spectrophotometry; type: physicochemical
Method in brief: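 Compound from a 96% EtOH stock was added to liquid YPD to […]. The medium was inoculated with 10^5 cells/ml of H. polymorpha WT1 and incubated at 37 °C. Samples were taken at 24 and 48 h and centrifuged, and compound in the supernatant was measured by absorbance at 308 nm. Controls had no cells. Assays were run in triplicate.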

Structure (SMILES): O=C(/C=C/c1cccc(O)c1)c1ccccc1 [3-HYDROXY CHALCONE]
- MIC [1]: 25 µg/mL (≈ 111 µM)
- MIC [2]: 25 µg/mL (≈ 111 µM)
- MIC [3]: 25 µg/mL (≈ 111 µM)
- MIC [4]: 30 µg/mL (≈ 134 µM)
- MIC [5]: 25 µg/mL (≈ 111 µM)
- MIC [6]: 25 µg/mL (≈ 111 µM)
- MIC [7]: 25 µg/mL (≈ 111 µM)
- MIC [8]: 25 µg/mL (≈ 111 µM)
- MIC [9]: 25 µg/mL (≈ 111 µM)
- MIC [10]: 25 µg/mL (≈ 111 µM)
- MIC [11]: 25 µg/mL (≈ 111 µM)
- MIC [12]: 25 µg/mL (≈ 111 µM)
- MIC [13]: 20 µg/mL (≈ 89.2 µM)
- MIC [14]: 35 µg/mL (≈ 156 µM)
- MIC [15]: 25 µg/mL (≈ 111 µM)
- MIC [16]: 25 µg/mL (≈ 111 µM)
- MIC [17]: 25 µg/mL (≈ 111 µM)
- MIC [18]: 25 µg/mL (≈ 111 µM)
- MIC [19]: < 20 µg/mL
- MIC [20]: 25 µg/mL (≈ 111 µM)
- MIC [21]: 25 µg/mL (≈ 111 µM)
- MIC [22]: 25 µg/mL (≈ 111 µM)
- MIC [23]: 25 µg/mL (≈ 111 µM)
- MIC [24]: 20 µg/mL (≈ 89.2 µM)
- MIC [25]: 20 µg/mL (≈ 89.2 µM)
- MIC [26]: 30 µg/mL (≈ 134 µM)
- MIC [27]: 35 µg/mL (≈ 156 µM)
- MIC [28]: 35 µg/mL (≈ 156 µM)
- MIC [29]: 20 µg/mL (≈ 89.2 µM)
- MIC [30]: 20 µg/mL (≈ 89.2 µM)
- MIC [31]: < 20 µg/mL
- MIC [32]: < 20 µg/mL
- MIC [33]: < 20 µg/mL

Structure (SMILES): O=C(/C=C/c1ccccc1)c1ccccc1 [CHALCONE]
- MIC [1]: > 40 µg/mL
- MIC [4]: > 40 µg/mL
- MIC [5]: > 40 µg/mL
- MIC [6]: > 40 µg/mL
- MIC [7]: > 40 µg/mL
- MIC [8]: > 40 µg/mL
- MIC [10]: > 40 µg/mL
- MIC [11]: > 40 µg/mL
- MIC [12]: > 40 µg/mL
- MIC [13]: > 40 µg/mL
- MIC [14]: 30 µg/mL (≈ 144 µM)
- MIC [15]: 30 µg/mL (≈ 144 µM)
- MIC [16]: 30 µg/mL (≈ 144 µM)
- MIC [17]: 30 µg/mL (≈ 144 µM)
- MIC [18]: 30 µg/mL (≈ 144 µM)
- MIC [20]: 25 µg/mL (≈ 120 µM)
- MIC [21]: 30 µg/mL (≈ 144 µM)
- MIC [22]: 30 µg/mL (≈ 144 µM)
- MIC [23]: 30 µg/mL (≈ 144 µM)
- MIC [24]: 20 µg/mL (≈ 96 µM)
- MIC [25]: 20 µg/mL (≈ 96 µM)
- MIC [26]: < 20 µg/mL
- MIC [27]: < 20 µg/mL
- MIC [28]: 30 µg/mL (≈ 144 µM)
- MIC [29]: > 40 µg/mL
- MIC [30]: > 40 µg/mL
- MIC [31]: < 20 µg/mL
- MIC [32]: < 20 µg/mL
- MIC [33]: 25 µg/mL (≈ 120 µM)
- Activity [34]: Active
- Activity [35]: Active
- Activity [36]: Active
- Activity [37]: Active
- Activity [38]: inactive
- Activity [39]: inactive
- Activity [40]: inactive
- Activity [41]: inactive
- Activity [42]: Active
- Activity [43]: Active
- Activity [44]: Active
- Activity [45]: Active
- Activity [46]: 7.1 µg/mL
